Many of the other results were omitted from the sample, so hits are more common in it than they were.
GASC1 inh: KDM4C (human) demethylase inhibition; Q9H3R0; inhibition, % at 12.5 µM; GST-KDM4C 2-372, H3K9me3 peptide, LANCE TR-FRET; hit rate 0.15% among 96,000;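 active = mean replicate inhibition above about 25%, with at least 55% of replicates also reaching it, limit read from the data, passing the limit was not always enough; inconclusive = only one of those two conditions met; inactive = neither condition met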
Target sequence (Q9H3R0 2-372 limits assumed): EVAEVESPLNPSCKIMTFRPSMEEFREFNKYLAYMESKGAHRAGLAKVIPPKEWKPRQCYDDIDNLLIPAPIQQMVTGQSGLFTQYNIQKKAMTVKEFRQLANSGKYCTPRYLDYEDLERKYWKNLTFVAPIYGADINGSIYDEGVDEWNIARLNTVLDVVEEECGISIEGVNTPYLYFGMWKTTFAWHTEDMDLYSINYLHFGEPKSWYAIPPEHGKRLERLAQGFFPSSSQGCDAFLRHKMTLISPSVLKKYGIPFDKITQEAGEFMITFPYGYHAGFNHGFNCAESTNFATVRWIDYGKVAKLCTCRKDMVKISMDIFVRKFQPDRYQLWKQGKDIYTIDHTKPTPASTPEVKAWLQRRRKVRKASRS
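Material: GST-tagged GASC-1 (JMJD2C) catalytic fragment, aa 2-372. Input: enzyme final amount 10 nM. Medium: HEPES buffer, pH 7.5, plus ascorbate. Reagent: H3K9me3 peptide substrate, Fe(II), 2-oxoglutarate. Doses: single dose. Times: reaction 30 min RT, detection step 1 h RT. Measured by: LANCE TR-FRET. Evaluation: Fall in 671/618 emission ratio as inhibition.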
T cruzi growth-1: blocks T. cruzi growth in NIH3T3 culture | T. cruzi beta-gal in NIH3T3, GalScreen luminescence, 90 h | hit rate 5.9% among 77,000 | inhibition, % at 8.34 µM;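 active = mean inhibition above about 93%, with at least 55% of replicates each passing it, limit read from the data, passing the limit was not always enough; inconclusive = only one of those two conditions holds; inactive = neither condition holds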
IDH1 R132H inh: blocks human IDH1 R132H reductase activity; O75874; diaphorase/resazurin fluorescence, 60 min; inhibition, % at 10 µM; hit rate 0.18% among 70,000; AID 624101; in the data active = inhibition above about 34%; inconclusive = no clear call, values can overlap the other calls; inactive = below about 11%;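 note: 0% = DMSO and 100% = no enzyme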
T cruzi growth-2: blocks T. cruzi growth in NIH3T3 host cells. hit rate 72% among 5,600. AID 651739. inhibition, % at 8.35 µM. T. cruzi beta-gal in NIH3T3, GalScreen luminescence, 90 h. shares compounds with T cruzi growth-1;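 active = mean replicate inhibition above about 95% and at least 55% of replicates individually reaching it, limit read from the data; inconclusive = only one of the two criteria is met; inactive = neither criterion is met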
T cruzi growth-3: Trypanosoma cruzi proliferation inhibition | shares compounds with T cruzi growth-1 | T. cruzi beta-gal in NIH3T3, GalScreen luminescence, 90 h | inhibition, % at 2.09 µM | hit rate 21% among 5,600 | AID 651740;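 active = mean inhibition above about 95%, with at least 55% of replicates also reaching it, limit read from the data; inconclusive = meets just one of the two conditions; inactive = meets neither condition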;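 note: plate controls were neutral control median for no effect and positive control median for full effect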
3T3 cytotox: cytotoxicity in mouse NIH/3T3 fibroblasts; cytotoxicity (signal decrease), % at 8.35 µM; NIH/3T3 viability, CellTiter-Glo ATP luminescence, 90 h; hit rate 14% among 5,600; shares compounds with T cruzi growth-1;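 active = mean signal decrease across replicates above about 35% based on untreated-well scatter, with enough replicates individually passing, limit read from the data; inconclusive = no rule stated though some were filed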;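 note: 0% = median of neutral control wells and 100% = median of positive control wells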
NIH3T3 tox 2: cytotoxicity in mouse NIH/3T3 fibroblasts; inhibition, % at 24.9 µM; NIH/3T3 viability, CellTiter-Glo ATP luminescence, 90 h; hit rate 56% among 5,600; shares compounds with T cruzi growth-1;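 active = mean loss of cell viability signal at or above a set limit, and enough replicates individually reaching it; inconclusive = meets only the mean limit or only the replicate share; inactive = meets neither condition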;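 note: 0% = median of neutral control wells and 100% = median of positive control wells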
* hit, by the source's call; ? = inconclusive; . = no result given.

SMILES | GASC1 inh | T cruzi growth-1 | IDH1 R132H inh | T cruzi growth-2 | T cruzi growth-3 | 3T3 cytotox | NIH3T3 tox 2
C[C@H](CO)N1C[C@H](C)[C@H](CN(C)S(C)(=O)=O)Oc2cc(C3=CCCCC3)ccc2S1(=O)=O | -1 | 88 | . | . | . | . | .
CCCC#Cc1ccc2c(c1)O[C@H](CN(C)C(=O)CN(C)C)[C@@H](C)CN([C@H](C)CO)S2(=O)=O | 0 | . | -3 | . | . | . | .
C[C@@H]1CN([C@@H](C)CO)C(=O)c2cc(NS(=O)(=O)c3ccc(F)cc3)ccc2O[C@@H](C)CCCCO[C@H]1CN(C)S(=O)(=O)c1cccs1 | 0 | 46 | 1 | . | . | . | .
C[C@H]1CN([C@@H](C)CO)S(=O)(=O)c2ccc(-c3ccccc3F)cc2O[C@H]1CN(C)Cc1ccncc1 | 4 | 107* | -1 | 99* | 92 | 32 | 56*
CCc1cnc(N2[C@H](CO)[C@@H](c3ccc(C4=CCCCC4)cc3)[C@@H]2C#N)s1 | 0 | 72 | . | . | . | . | .
COc1ccccc1-c1ccc([C@H]2[C@H](CO)N(C(C)=O)C23CN(C(C)=O)C3)cc1 | 1 | . | . | . | . | . | .
COc1cc2c(cc1NC(=O)C(C)Oc1ccccc1C)oc1ccccc12 (stereo unspecified) | . | . | 0 | . | . | . | .
CN(C)C(=O)[C@@H]1[C@@H](CO)[C@@H]2Cn3c(ccc(-c4ccccc4)c3=O)[C@H]1N2CC1CCCC1 | 0 | 87 | . | . | . | . | .
O=C(Nc1ccccc1)N1CCCCN2[C@H](CO)[C@H](c3ccc(C#CC4CC4)cc3)[C@@H]2C1 | 0 | 76 | . | . | . | . | .
Cc1noc(C)c1S(=O)(=O)Nc1ccc2c(c1)C(=O)N([C@@H](C)CO)C[C@H](C)[C@H](CN(C)Cc1ccccc1)OCCCC[C@@H](C)O2 | 0 | . | 2 | . | . | . | .
C[C@H]1CN([C@@H](C)CO)C(=O)c2cccc(NC(=O)c3nc4ccccc4s3)c2O[C@H]1CN(C)Cc1ccc(-c2ccccc2)cc1 | 2 | 102* | 3 | 102* | 83 | 25 | 22
C[C@@H]1CN([C@@H](C)CO)S(=O)(=O)c2ccc(C3=CCCCC3)cc2O[C@@H]1CN(C)S(C)(=O)=O | 1 | 59 | 0 | . | . | . | .
COc1cccc(S(=O)(=O)N(C)C[C@@H]2Oc3ncc(C#CCC(C)C)cc3C(=O)N([C@H](C)CO)C[C@H]2C)c1 | 1 | 112 | -1 | . | . | . | .
O=C(c1cccc(F)c1)N1CCCCN2[C@@H](CO)[C@H](c3ccc(/C=C/c4ccccc4)cc3)[C@@H]2C1 | -1 | 111* | . | 103* | 93 | 45* | 103*
CNC[C@H]1Oc2ccc(NC(=O)NC3CCCCC3)cc2CC(=O)N([C@H](C)CO)C[C@@H]1C | 1 | 5 | 4 | . | . | . | .
Cc1noc(C)c1NC(=O)Nc1ccc2c(c1)C(=O)N([C@H](C)CO)C[C@@H](C)[C@@H](CN(C)Cc1ccc(C(F)(F)F)cc1)OCCCC[C@H](C)O2 | 1 | 74 | 0 | . | . | . | .
NC(=O)CSc1nnc(-c2cccnc2)s1 | . | . | 0 | . | . | . | .
O=C(Nc1ccccc1)N1CCCCN2[C@H](C1)[C@@H](c1ccc(-c3ccccc3F)cc1)[C@@H]2CO | -1 | 73 | . | . | . | . | .
CCC(=O)N(C)C[C@H]1Oc2cc(C#CC3(O)CCCC3)ccc2S(=O)(=O)N([C@@H](C)CO)C[C@H]1C | 0 | 62 | 0 | . | . | . | .
CS(=O)(=O)N(CC(=O)Nc1ccc(C(F)(F)F)cc1)c1cccc([N+](=O)[O-])c1 | . | . | 0 | . | . | . | .
C[C@H]1CN([C@@H](C)CO)C(=O)c2cccc(NC(=O)c3ccc(-c4nccs4)cc3)c2O[C@H]1CN(C)Cc1ccc(C(=O)Nc2ccccc2N)cc1 | -1 | 98* | . | 102* | 101* | 22 | 56*
O=C(C1CCC1)N1CCCCN2[C@@H](CO)[C@@H](c3ccc(-c4ccncc4)cc3)[C@@H]2C1 | -1 | 109* | . | 105* | 86 | 20 | 51*
CC(C)CC#Cc1ccc2c(c1)O[C@H](CN(C)Cc1cccnc1)[C@@H](C)CN([C@H](C)CO)S2(=O)=O | 1 | 96* | 3 | 104* | 100* | 16 | 104*
O=C(C[C@@H]1CC[C@H]2[C@@H](COC[C@@H](O)CN2Cc2ccncc2)O1)NCc1ccncc1 | ? | 17 | . | . | . | . | .
O=C(Nc1ccccc1[N+](=O)[O-])c1cccc(S(=O)(=O)Nc2ccccc2)c1 | . | . | -1 | . | . | . | .
SMILES | GASC1 inh | T cruzi growth-1 | IDH1 R132H inh | T cruzi growth-2 | T cruzi growth-3 | 3T3 cytotox | NIH3T3 tox 2
C[C@H]1CCCCO[C@H](CN(C)S(C)(=O)=O)[C@@H](C)CN([C@@H](C)CO)C(=O)c2cc(NS(C)(=O)=O)ccc2O1 | 0 | -21 | . | . | . | . | .
O=C(NCC[C@H]1CC[C@@H](NS(=O)(=O)c2ccccc2F)[C@@H](CO)O1)c1ccc(F)cc1 | 0 | -73 | 0 | . | . | . | .
Cc1ccc(S(=O)(=O)N(C)C[C@H]2OCCCC[C@@H](C)Oc3ccc(NC(=O)CCCN(C)C)cc3C(=O)N([C@@H](C)CO)C[C@H]2C)cc1 | 2 | -35 | -9 | . | . | . | .
COc1ccc(S(=O)(=O)N2CC[C@H]3[C@@H](CO)N(C)c4ccc(-c5ccccc5F)cc4[C@H]32)cc1 | 0 | 114* | . | 112* | 86 | 17 | 25
CCCC#Cc1ccc([C@@H]2[C@@H](CO)N3CCCCN(C(=O)c4ccc5c(c4)OCO5)C[C@@H]23)cc1 | -1 | 122* | . | 107* | 76 | 38* | 102*
COc1cccc(S(=O)(=O)N2CCCCN3[C@@H](CO)[C@@H](c4ccc(-c5cccnc5)cc4)[C@@H]3C2)c1 | -1 | 68 | . | . | . | . | .
C[C@H]1CN([C@@H](C)CO)S(=O)(=O)c2ccc(C3=CCCCC3)cc2O[C@H]1CN(C)S(=O)(=O)c1ccc(F)cc1 | -2 | 125* | . | 109* | 105* | -10 | 50*
N#C[C@@H]1[C@@H](c2ccc(-c3cccc(F)c3)cc2)[C@@H](CO)N1c1nc(-c2ccccc2)cs1 | -2 | 99* | . | 110* | 99* | 29 | 16
CCCNC(=O)[C@H]1[C@H](CO)[C@H]2Cn3c(ccc(C4=CCCC4)c3=O)[C@H]2N1C(=O)c1cnccn1 | 2 | 99* | . | 33 | -7 | 5 | 7
C[C@H]1CCCCO[C@@H](CN(C)S(=O)(=O)c2ccc(F)cc2)[C@@H](C)CN([C@@H](C)CO)C(=O)c2cc(N(C)C)ccc2O1 | 1 | 81 | . | . | . | . | .
O=C(C1CCCC1)N1CCCCN2[C@H](CO)[C@@H](c3ccc(-c4ccncc4)cc3)[C@H]2C1 | . | ? | . | 55 | 36 | 11 | 19
CCCC#Cc1ccc2c(c1)O[C@H](CN(C)Cc1ccc3c(c1)OCO3)[C@H](C)CN([C@H](C)CO)S2(=O)=O | . | 130* | -1 | 100* | 110* | 6 | 104*

Compound activity deposited in PubChem by Broad Institute.
